Converted amounts (≈) assume the structure as drawn. The source made the active and inactive calls. The rule behind the calls is not given here.

The first experiment relates to Trypanosoma brucei brucei. Description: Antitrypanosomal activity against bloodstream form of Trypanosoma brucei brucei S427 after 48 hrs by Alamar Blue assay.
Settings: not given
The class given is functional. Put shortly:
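T. b. brucei S427 cultured in HMI-9 with 20% […] FCS, 37 °C, 5% CO2. Compounds from 0.1 M DMSO stocks diluted in HMI-9 (top wells 50, 200 or 400 μM), serially diluted; cells added at 2 × 10⁴ cells/mL. 48 h incubation, then resazurin (Alamar Blue) for further 24 h; fluorescence ex 530/em 590 nm. MIC determined in duplicate.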
In general terms: Alamar Blue is a resazurin reagent that responds to reducing activity.
Broadly, the MIC is the lowest concentration found to suppress growth. For the compound `O=C(O)CN1C(=O)CN(CC2CCCCC2)C(=O)c2ccccc21`, the MIC result is “inactive”.
Same read-out and setting: the same measure for `O=C(O)CN1C(=O)CN(CC2CCCCC2)C(=O)c2cc(Cl)ccc21`: “inactive”; for `C=CCN1C(=O)CN(CC2CCNCC2)C(=O)c2ccccc21`: “inactive”; for `CN1C(=O)CN(CC2CCNCC2)C(=O)c2ccccc21`: “inactive”.
Still for that read-out and setting: the same measure for `CN1C(=O)CN(CC2CCNCC2)C(=O)c2cc(Cl)ccc21`: “inactive”.

The experiment is the same for the next values; noted with them: S427, 48 h.
With `O=C1c2ccccc2N(Cc2ccccc2-c2ccccc2)C(=O)CN1CC1CCCCC1`, the MIC was determined as 125 µM (≈ 54.8 µg/mL).
As to `CCOC(=O)CN1C(=O)CN(CC2CCCCC2)C(=O)c2ccccc21`, the MIC worked out at 125 µM (≈ 44.8 µg/mL).
On the same count and under the same terms, for `O=c1c2ccccc2n(Cc2ccccc2)c(=O)n1CC1CCCCC1` the value was 15.6 µM (≈ 5.44 µg/mL).
`O=c1c2ccccc2n(Cc2ccccc2-c2ccccc2)c(=O)n1CC1CCNCC1` showed an MIC of 3.9 µM (≈ 1.66 µg/mL).
As for `Cn1c(=O)n(CC2CCCCC2)c(=O)c2cc(Cl)ccc21`, the MIC was 31.2 µM (≈ 9.57 µg/mL).
Same read-out and setting: the same measure for `CCCN1C(=O)CN(CC2CCCCC2)C(=O)c2ccccc21`: 62.5 µM (≈ 19.7 µg/mL); for `O=c1c2ccccc2n(Cc2ccccc2-c2ccccc2)c(=O)n1CC1CCCCC1`: 7.8 µM (≈ 3.31 µg/mL); for `O=C1c2cc(Cl)ccc2N(Cc2ccc(-c3ccccc3)cc2)C(=O)CN1CC1CCCCC1`: 3.9 µM (≈ 1.84 µg/mL).
In the case of `O=c1c2cc(Cl)ccc2n(Cc2ccccc2)c(=O)n1CC1CCCCC1`, the MIC was 62.5 µM (≈ 23.9 µg/mL).
As for `CCCCN1C(=O)CN(CC2CCCCC2)C(=O)c2cc(Cl)ccc21`, the minimal inhibitory concentration (MIC) was 15.6 µM (≈ 5.66 µg/mL).
With `O=C1c2cc(Cl)ccc2N(Cc2ccccc2)C(=O)CN1CC1CCCCC1`, the lowest concentration to inhibit growth (MIC) was 15.6 µM (≈ 6.19 µg/mL).
In the case of `O=C1c2cc(Cl)ccc2N(Cc2ccccc2)C(=O)CN1CC1CCNCC1`, the MIC was determined as 125 µM (≈ 49.7 µg/mL).
On the same count and under the same terms, the same measure for `CN1C(=O)CN(CC2CCCCC2)C(=O)c2ccccc21`: 125 µM (≈ 35.8 µg/mL); for `CCN1C(=O)CN(CC2CCCCC2)C(=O)c2ccccc21`: 62.5 µM (≈ 18.8 µg/mL); for `O=c1c2cc(Cl)ccc2n(Cc2ccccc2-c2ccccc2)c(=O)n1CC1CCNCC1`: 0.97 µM (≈ 0.446 µg/mL).
On the same count and under the same terms, for `O=C1c2cc(Cl)ccc2N(Cc2ccccc2-c2ccccc2)C(=O)CN1CC1CCNCC1` the value was 7.8 µM (≈ 3.7 µg/mL); for `CC(C)(C)OC(=O)N1CCC(Cn2c(=O)c3cc(Cl)ccc3n(Cc3ccccc3-c3ccccc3)c2=O)CC1`, 7.8 µM (≈ 4.37 µg/mL).
Consider `Cn1c(=O)n(CC2CCCCC2)c(=O)c2ccccc21`, for which the MIC worked out at 62.5 µM (≈ 17 µg/mL).
`O=C1c2ccccc2N(Cc2ccccc2-c2ccccc2)C(=O)CN1CC1CCNCC1` registered an MIC of 31.2 µM (≈ 13.7 µg/mL).
`CC(C)(C)OC(=O)N1CCC(Cn2c(=O)c3cc(Cl)ccc3n(Cc3ccc(-c4ccccc4)cc3)c2=O)CC1` displayed an MIC of 125 µM (≈ 70 µg/mL).
`O=C1c2ccccc2N(Cc2ccccc2)C(=O)CN1CC1CCCCC1` gave an MIC of 31.2 µM (≈ 11.3 µg/mL).
On the same count and under the same terms, the same measure for `CCCCn1c(=O)n(CC2CCCCC2)c(=O)c2cc(Cl)ccc21`: 62.5 µM (≈ 21.8 µg/mL); for `O=C1c2cc(Cl)ccc2N(Cc2ccccc2-c2ccccc2)C(=O)CN1CC1CCCCC1`: 7.8 µM (≈ 3.69 µg/mL).
Still for that read-out and setting: for `O=C1c2ccccc2N(Cc2ccc(-c3ccccc3)cc2)C(=O)CN1CC1CCCCC1` the value was 7.8 µM (≈ 3.42 µg/mL); for `O=C1c2ccccc2N(CC2CC2)C(=O)CN1CC1CCCCC1`, 62.5 µM (≈ 20.4 µg/mL).
Same read-out and setting: for `C=CCN1C(=O)CN(CC2CCNCC2)C(=O)c2cc(Cl)ccc21` the value was 250 µM (≈ 87 µg/mL).
As to `CCOC(=O)Cn1c(=O)n(CC2CCCCC2)c(=O)c2cc(Cl)ccc21`, the lowest concentration to inhibit growth (MIC) was 250 µM (≈ 94.7 µg/mL).
The same measure, in the same setting: for `CCN1C(=O)CN(CC2CCCCC2)C(=O)c2cc(Cl)ccc21` the value was 62.5 µM (≈ 20.9 µg/mL).
On the same count and under the same terms, the same measure for `CN1C(=O)CN(CC2CCCCC2)C(=O)c2cc(Cl)ccc21`: 62.5 µM (≈ 20.1 µg/mL); for `C=CCN1C(=O)CN(CC2CCCCC2)C(=O)c2cc(Cl)ccc21`: 62.5 µM (≈ 21.7 µg/mL).
Same read-out and setting: the same measure for `CCCCN1C(=O)CN(CC2CCNCC2)C(=O)c2cc(Cl)ccc21`: 250 µM (≈ 91 µg/mL).
Compound `CC(C)(C)OC(=O)N1CCC(Cn2c(=O)c3ccccc3n(Cc3ccccc3-c3ccccc3)c2=O)CC1` yielded an MIC of 125 µM (≈ 65.7 µg/mL).
The compound `CCn1c(=O)n(CC2CCCCC2)c(=O)c2ccccc21` showed an MIC of 31.2 µM (≈ 8.93 µg/mL).
Still for that read-out and setting: the same measure for `O=C1c2cc(Cl)ccc2N(CC2CC2)C(=O)CN1CC1CCCCC1`: 31.2 µM (≈ 11.3 µg/mL).
On the same count and under the same terms, for `O=c1c2cc(Cl)ccc2n(Cc2ccc(-c3ccccc3)cc2)c(=O)n1CC1CCCCC1` the value was 125 µM (≈ 57.4 µg/mL).
In turn, `CCCCN1C(=O)CN(CC2CCNCC2)C(=O)c2ccccc21` had an MIC of 62.5 µM (≈ 20.6 µg/mL).
The same measure, in the same setting: the same measure for `CC(C)(C)OC(=O)N1CCC(Cn2c(=O)c3cc(Cl)ccc3n(Cc3ccccc3)c2=O)CC1`: 62.5 µM (≈ 30.2 µg/mL); for `O=c1c2cc(Cl)ccc2n(Cc2ccccc2)c(=O)n1CC1CCNCC1`: 15.6 µM (≈ 5.99 µg/mL).
The same measure, in the same setting: for `CCCCN1C(=O)CN(CC2CCCCC2)C(=O)c2ccccc21` the value was 31.2 µM (≈ 10.3 µg/mL); for `O=c1c2cc(Cl)ccc2n(Cc2ccc(-c3ccccc3)cc2)c(=O)n1CC1CCNCC1`, 0.97 µM (≈ 0.446 µg/mL).
Same read-out and setting: the same measure for `CCOC(=O)Cn1c(=O)n(CC2CCCCC2)c(=O)c2ccccc21`: 31.2 µM (≈ 10.8 µg/mL); for `O=C1c2ccccc2N(Cc2ccccc2)C(=O)CN1CC1CCNCC1`: 250 µM (≈ 90.9 µg/mL); for `CCn1c(=O)n(CC2CCCCC2)c(=O)c2cc(Cl)ccc21`: 15.6 µM (≈ 5 µg/mL).
Compound `O=c1c2cc(Cl)ccc2n(Cc2ccccc2-c2ccccc2)c(=O)n1CC1CCCCC1` had an MIC of 62.5 µM (≈ 28.7 µg/mL).
With `CCOC(=O)CN1C(=O)CN(CC2CCCCC2)C(=O)c2cc(Cl)ccc21`, it took 62.5 µM (≈ 24.6 µg/mL) to inhibit growth (MIC).
As to `CCCN1C(=O)CN(CC2CCCCC2)C(=O)c2cc(Cl)ccc21`, the MIC turned out to be 31.2 µM (≈ 10.9 µg/mL).
The compound `C=CCN1C(=O)CN(CC2CCCCC2)C(=O)c2ccccc21` displayed an MIC of 125 µM (≈ 39.1 µg/mL).

For the origin of these results see ChEMBL document CHEMBL2146472, “Identification and development of the 1,4-benzodiazepin-2-one and quinazoline-2,4-dione scaffolds as submicromolar inhibitors of HAT” (2012).
